Drawing on ChEMBL document CHEMBL4513216, “Probing the Open Global Health Chemical Diversity Library for Multistage-Active Starting Points for Next-Generation Antimalarials” (ACS Infect Dis, 2020), this text covers cytotoxicity for 97 molecules.

The nature of the data set: Toxicity liver stage against HepG2, at 10uM. The format is cell-based. Also noted: test concentration 10 uM, cell line HepG2-A16-CD81EGFP. The following applies: human, HepG2-A16-CD81EGFP cells; read-out: INHIBITION
In outline: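 Uninfected HepG2-A16-CD81EGFP cells, 3 × 10^3 per well, 1536-well, plated on prespotted compound at 10 μM final, parasite-free screening media added to match infected plates; puromycin 10 μM positive, DMSO 0.5% negative; run in parallel with 48 h PbLuc assay at 37 °C, 5% CO2; viability by CellTiter-Glo luminescence, normalized to controls.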
Turning to `O=C1c2cccnc2OC(CN2CCOCC2)CN1Cc1cccs1` (configuration not stated), the cytotoxicity at 10 µM was -3.35%.
`COc1ccc(CN2CC(O)CN(C(=O)OCC(C)C)CC2=O)cc1` (configuration not stated): the cytotoxicity at 10 µM was -7.34%.
As to `Cc1cc(C)n2c(CCCNS(=O)(=O)c3ccc(F)cc3)nnc2n1`, the cytotoxicity at 10 µM is 2.38%.
With `O=C(c1ccc(Cl)s1)N1CC(c2nc(-c3ccc[nH]c3=O)no2)C1` the figure was -1.26%; with `CS(=O)(=O)NCC(Cc1cccc(F)c1)N1CCNC1=O` (configuration not stated), -2.91%; with `O=S(=O)(Nc1cnc(N2CCCC2)nc1)c1ccc(F)cc1F`, -14.4%.
For the molecule `Cn1cnc(S(=O)(=O)NCC2(O)CCc3ccccc3C2)c1` (configuration not stated), the cytotoxicity at 10 µM was -4.2%.
Turning to `Cn1cnnc1S(=O)(=O)C1CCN(S(=O)(=O)c2ccccc2F)CC1`, the cytotoxicity at 10 µM was -2.08%.
For `O=C1CC2(CCN(c3nncs3)C2)CN1c1cncnc1` (configuration not stated), the cytotoxicity at 10 µM is -0.376%.
Take `Cc1nnc(N2C[C@H](C(=O)NCc3ccco3)[C@@H]3CCO[C@@H]3C2)s1`: the cytotoxicity at 10 µM is 8.5%.
For the molecule `Cc1ccc(C(=O)N2C[C@@H]3COC[C@]3(COCc3cccnc3)C2)cn1`, the cytotoxicity at 10 µM is 0.719%.
With `O=C(Cn1nc(Br)nc1Br)N1CCOCC1` the figure was -1.14%.
Turning to `O=C1CC(N2CCN(c3ccccc3O)CC2)C(=O)N1Cc1cccs1` (configuration not stated), the cytotoxicity at 10 µM was -0.872%.
Take `Cc1ccc(Cl)cc1N1CCN(CC(=O)NCc2ccco2)CC1`: the cytotoxicity at 10 µM is 1.67%.
On to `CC(NC(=O)C(C)(C)C)c1cc(O)nc(-c2cccnc2)n1` (configuration not stated), for which the cytotoxicity at 10 µM is 6.5%.
Consider `Cn1ccnc1C(O)c1ccccc1N1CCN(Cc2cccs2)CC1` (configuration not stated), for which the cytotoxicity at 10 µM came out at 5.03%.
In the case of `CS(=O)(=O)c1cc(Cl)cnc1C1CCN(C(=O)C2CC2)CC1`, the cytotoxicity at 10 µM amounted to 8.21%.
On to `Cc1ncsc1CN1CCOC(C)(C(N)=O)C1` (configuration not stated), for which the cytotoxicity at 10 µM is 0.267%.
`C[C@@H]1CN(c2nc(O)cc(Cc3ccccc3F)n2)C[C@H](C)O1`: the cytotoxicity at 10 µM is 5.31%.
On to `Cc1ccccc1C(O)CNC(=O)Cc1ccc(F)cc1` (configuration not stated), for which the cytotoxicity at 10 µM turned out to be 5.8%.
Next, `COCCN(Cc1noc(-c2ccc(OC)cc2)n1)C1CC1`: 5.69%; `CC(=O)N1CCCN(CCCSCc2ccccc2)CC1`: -4.53%; `CCn1ccnc1CN1CCCN(C(=O)c2cncnc2C)CC1`: 5.65%.
Regarding `Cn1c(CO)nnc1SCc1c(F)cccc1Br`, the cytotoxicity at 10 µM is -41.2%.
Consider `CC(NC(=O)NCCC1=CCCCC1)c1nncn1C` (configuration not stated), for which the cytotoxicity at 10 µM was -11.7%.
With `O=C(C1CCCO1)N1CCC(c2nc(-c3ccccc3)n[nH]2)CC1` (configuration not stated) the figure was -10.9%; with `CC(CC(=O)NCCCn1cccn1)c1cccnc1` (configuration not stated), -1.66%.
`COc1ccc(CNC(=O)CN2CCc3ccccc32)cc1`: the cytotoxicity at 10 µM came out at 10.5%.
With `COCCC(C)NC(=O)N1CCC(n2ccc(C(F)(F)F)n2)CC1` (configuration not stated), the cytotoxicity at 10 µM was -3.9%.
Next, `CCSc1cc(C(=O)NCC(C)(C)N(C)C)ccn1`: -13.4%; `CCOc1cncc(N(C)CC(=O)NC)n1`: 2.16%; `CC(C)c1nc(CSc2nnc(Cn3cncn3)o2)cs1`: 3.19%.
With `O=C(CCc1ccco1)Nc1ccc(Br)cn1`, the cytotoxicity at 10 µM came to 81.2%.
Turning to `Cc1cc(CSc2nc(=O)ccn2C(C)C)no1`, the cytotoxicity at 10 µM came to 14.9%.
Take `CCn1cc(CNCCNc2ncc(Cl)cc2Cl)cn1`: the cytotoxicity at 10 µM is -4.27%.
With `CC(C(=O)Nc1cc(F)ccc1F)N1CCN(Cc2ncc[nH]2)CC1` (configuration not stated), the cytotoxicity at 10 µM was -15.8%.
For the molecule `CCn1nc(C)cc1C(=O)N1C[C@@H]2C[C@@H](c3nc(C)cs3)O[C@@H]2C1`, the cytotoxicity at 10 µM stood at 3.39%.
For `Cc1ccc(C(=O)N2CCN(C)C3(CCC(=O)N(C)CC3)C2)c(F)c1` (configuration not stated), the cytotoxicity at 10 µM was -1.68%.
On to `CCn1c(Cn2cncn2)nnc1C1CCN(C2CCOCC2)CC1`, for which the cytotoxicity at 10 µM came out at 9.23%.
With `CCCN(Cc1cccnc1)C(=O)C1CCS(=O)(=O)CC1`, the cytotoxicity at 10 µM is -9.03%.
On to `Clc1ccc(-n2cnnc2CCCN2CCOCC2)cc1`, for which the cytotoxicity at 10 µM was 5.52%.
Take `NC(=O)c1cnc2n1CCN(C(=O)c1ccc(Cn3cccc3)cc1)C2`: the cytotoxicity at 10 µM is -1.5%.
For `COCC(=O)N1CCCN(C(=O)C2Cc3ccccc3CN2C)CC1` (configuration not stated), the cytotoxicity at 10 µM worked out at 4.28%.
Next, `CC(=O)N1CCN(Cc2ccc3c(c2)OCCO3)CC(O)C1` (configuration not stated): 4.14%; `CC(=O)N1CCCn2nc(CNS(=O)(=O)N3CCC(C)CC3)cc2C1`: 9.91%.
As to `CNC(=O)Cc1ccc(-n2ccnc2-c2cccc(C(=O)O)c2)cc1`, the cytotoxicity at 10 µM was -7.9%.
On to `CN(C)Cc1nc(C(=O)N2CCCC(COc3ccc(F)cc3)C2)cs1` (configuration not stated), for which the cytotoxicity at 10 µM was -6.09%.
Take `O=C(O)[C@@H]1CN(C(=O)c2ccc3nccnc3c2)C[C@H]1c1ccncc1`: the cytotoxicity at 10 µM is -11.3%.
Regarding `COc1cccc2c1OCC(C(=O)NCc1ncc3c(n1)CCC3)C2` (configuration not stated), the cytotoxicity at 10 µM is -8.51%.
Take `COc1ccc2c(c1)CC(NCCCn1nc(C)nc1C)CC2` (configuration not stated): the cytotoxicity at 10 µM was -3.27%.
Consider `CC(=O)c1cccc(OCc2cc(C(=O)N3CCCCO3)n[nH]2)c1`, for which the cytotoxicity at 10 µM is 2.19%.
As for `CN(C)c1nccnc1N1CC[C@@]2(O)CCNC[C@H]2C1`, the cytotoxicity at 10 µM stood at 7.12%.
As for `CCc1nc(N2CCC3(CCC(=O)N(Cc4ccncc4)C3)CC2)no1`, the cytotoxicity at 10 µM was 7.1%.
With `CCNc1ncc(C(=O)N(C)C(C)c2ccc3c(c2)OCCO3)cn1` (configuration not stated) the figure was -0.75%; with `O=C(O)c1nn(CC2CC2)c2c1CN(S(=O)(=O)c1cccnc1)CC2`, 3.16%.
Take `CC(C)(C)C(=O)NCCNc1cc(N2CCCC2)ncn1`: the cytotoxicity at 10 µM was -43%.
As to `Cc1ccc(OCC(C)NS(C)(=O)=O)cc1C` (configuration not stated), the cytotoxicity at 10 µM stood at 9.98%.
`CN(Cc1cscn1)C1CCCN(c2cccnn2)C1` (configuration not stated): the cytotoxicity at 10 µM was -3.69%.
For the molecule `Cc1cnn(CC2CCCCN2Cc2ncc(C(C)(C)C)o2)c1` (configuration not stated), the cytotoxicity at 10 µM was -3.44%.
With `CC(C)c1nn(C)c(N(C)C)c1CNC(C)c1ccccc1F` (configuration not stated), the cytotoxicity at 10 µM is -2.97%.
For the molecule `Cc1ccc(CN(Cc2nc3c(cnn3C)c(=O)[nH]2)C2CC2)o1`, the cytotoxicity at 10 µM was -1.92%.
For the molecule `N#Cc1cccc(C(=O)N2CCC(Nc3cccnn3)CC2)c1`, the cytotoxicity at 10 µM is -5.17%.
Take `CC1CN(CCc2ccccn2)CCN1c1ccc2nncn2n1` (configuration not stated): the cytotoxicity at 10 µM was -3.43%.
Next, `Cc1ccc(CN(C)C(=O)CN2CCCC(Cn3cncn3)C2)o1` (configuration not stated): -24.4%; `CC(C)c1n[nH]c(C2CN(C(=O)c3ncoc3C(C)C)CCO2)n1` (configuration not stated): -7.22%.
With `CC(C)c1noc(C(C)N2CCN(Cc3cccnc3)CC2)n1` (configuration not stated) the figure was -5.44%; with `CCc1noc(CN2CCN(CCO)CC2)n1`, -6.13%; with `CCCN(CCC)C(=O)CN(C)C1CCc2ccccc21` (configuration not stated), -6.63%.
With `Cc1nc(C)n(CC2CCCCN2CC(=O)Nc2cc(C)on2)n1` (configuration not stated) the figure was 2.67%; with `CC(C)COCCCNC(=O)NCC(O)c1cccc(F)c1` (configuration not stated), -3.1%.
As to `COc1ncccc1CNC(=O)Nc1ccc(N(C)C)nc1`, the cytotoxicity at 10 µM was -4.38%.
With `CN1CCC/C1=N\S(=O)(=O)c1ccc(NC(=O)c2ccc(Cl)cc2)cc1` the figure was -0.383%; with `O=C(c1cccc(CNS(=O)(=O)c2ccc(F)cc2)c1)N1CCCC1`, -8.57%; with `CCC(CC)C(=O)NCCc1ccn(-c2ccccc2)n1`, -8.8%.
For the molecule `CC(Cn1cccn1)NC(=O)NCc1ccoc1` (configuration not stated), the cytotoxicity at 10 µM is 8.59%.
Next, `CC(C)N(Cc1cccc(Cl)c1)Cc1nc2c(cnn2C)c(=O)[nH]1`: 1.97%.
Regarding `O=C(CCc1cscn1)N1CCCC(c2ccn[nH]2)C1` (configuration not stated), the cytotoxicity at 10 µM was -9.14%.
In the case of `Cc1ccc(CNC(=O)NCc2cccnc2N(C)C)s1`, the cytotoxicity at 10 µM was -4.15%.
With `CCc1nnc2n1CCN(C(=O)C(C)COCc1ccccc1)C2` (configuration not stated), the cytotoxicity at 10 µM is -9.46%.
For the molecule `CC(C)c1nc(C2CCCN2Cc2ccn(C)c(=O)c2)no1` (configuration not stated), the cytotoxicity at 10 µM was -12.2%.
Take `CCOc1cc(CNC(=O)N2CCC(Cc3cnn(C)c3)C2)ccn1` (configuration not stated): the cytotoxicity at 10 µM is -8.29%.
For `CC(C)c1ccc(C(O)Cn2c(=O)c(C#N)cn(C3CC3)c2=O)cc1` (configuration not stated), the cytotoxicity at 10 µM is -11.5%.
For the molecule `CCc1nc(CN2CCCN(C(=O)C(C)COC)CC2)cs1` (configuration not stated), the cytotoxicity at 10 µM was -0.884%.
As for `CN(CCNC(=O)NCc1ccncc1)C1CCCC1`, the cytotoxicity at 10 µM was -2.95%.
In the case of `Cc1cc(CN(C)C(=O)c2ccc(F)cc2Br)no1`, the cytotoxicity at 10 µM came to 0.864%.
Take `CNC(=O)C1(N2CCC[C@H]2C(=O)NC2CCOCC2)CCOCC1`: the cytotoxicity at 10 µM stood at 0.705%.
As for `Cn1cc(CN2CCC(F)(F)C3(CCN(c4cccnc4)C3)C2)cn1` (configuration not stated), the cytotoxicity at 10 µM stood at 3.89%.
Turning to `COCCN1C[C@@H]2[C@@H](OC)CCN(Cc3ccc(C)o3)[C@@H]2C1`, the cytotoxicity at 10 µM is -4.42%.
For `Cc1ccc(CN2CCO[C@H]3[C@@H](OCc4cccnc4)CC[C@@H]32)o1`, the cytotoxicity at 10 µM was -0.58%.
`COc1ncccc1C(=O)N1CC[C@H]2C[C@H](c3nnc(C)[nH]3)O[C@@H]2C1`: the cytotoxicity at 10 µM turned out to be 2.4%.
As for `Cc1cccc(CN2Cc3ccnn3CC(COCC3CC3)C2)n1` (configuration not stated), the cytotoxicity at 10 µM came to 2.13%.
Take `c1cc(CN2C[C@@H]3OCCN(CCN4CCCC4)[C@@H]3C2)co1`: the cytotoxicity at 10 µM was 6.13%.
As for `CCN1CCC(N2CCC(C(=O)N(C)C)CC2)CC1`, the cytotoxicity at 10 µM was determined as 0.486%.
With `COc1ccc(CN2CCC3(CC2)CC(c2cccnc2)CO3)cc1` (configuration not stated) the figure was -0.259%.
Consider `Cn1cc2c(n1)C(CNCc1ccco1)OCC2` (configuration not stated), for which the cytotoxicity at 10 µM is -1.54%.
On to `c1cnc(N2C[C@H]3CC[C@@H](C2)N(Cc2ccsc2)C3)nc1`, for which the cytotoxicity at 10 µM came to 1.2%.
For the molecule `COCC(=O)NCC1CCC(c2ccnc3ncnn23)CC1` (configuration not stated), the cytotoxicity at 10 µM amounted to 1.36%.
